# In the library only some 2.1% were active in any assay of this set; here they are far more common.
# KLK5 inh: kallikrein 5 (human) inhibition; Q9Y337; recombinant hK5, fluorogenic AMC substrate cleavage; inhibition, % at 5 µM; actives 0.59% (n = 210,000); AID 873;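 active means inhibition of 40% or more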
# EP2 modulator: EP2 receptor (human) modulation. EP2-expressing cells, cAMP HTRF FRET, PGE2 co-stimulation. induction, % at 25 µM. actives 0.83% (n = 260,000). P43116;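 active means compounds whose cAMP rise, as percent of the full-agonist control response, exceeds 60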;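 further: rat C6 glioma line stably carrying human EP2 under a CMV promoter; the protocol text gives 20 µM as final concentration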
# thrombin 1536: blocks human thrombin protease activity; inhibition, % at 5 µM; AID 1046; P00734; alpha-thrombin, Boc-VPR-AMC fluorogenic substrate cleavage; actives 0.26% (n = 220,000);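 active means inhibition at or above 40%; inactive means inhibition below 40%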
#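 Test system: human alpha-thrombin protein / Dosing: one concentration per compound, 5 µM, with 0.2% DMSO / Medium: pH 7.5 Tris-saline with Tween 20 / Benchmarks: no-compound enzyme wells and no-enzyme blanks / Read-out basis: percent inhibition of thrombin substrate cleavage / Timing: reaction at room temperature / Measured by: fluorescence, ex 355 nm, em 460 nm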
# FXIa inh 1536: factor XIa (human) inhibition. P03951. purified FXIa, Boc-Glu-Ala-Arg-AMC fluorogenic substrate. inhibition, % at 5 µM. actives 0.14% (n = 220,000). AID 798;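 active means inhibition of at least 40%; inactive means inhibition below 40%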;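 further: fluorescence of freed AMC excited at 355 nm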
# FXIIa inh 1536: blocks human coagulation factor XIIa protease activity | inhibition, % at 5 µM | AID 800 | P00748 | purified FXIIa, Boc-QGR-AMC fluorogenic substrate, 2 h | actives 0.3% (n = 220,000); in the data active means inhibition above about 40%
# Target sequence (P00748 20-372 limits assumed): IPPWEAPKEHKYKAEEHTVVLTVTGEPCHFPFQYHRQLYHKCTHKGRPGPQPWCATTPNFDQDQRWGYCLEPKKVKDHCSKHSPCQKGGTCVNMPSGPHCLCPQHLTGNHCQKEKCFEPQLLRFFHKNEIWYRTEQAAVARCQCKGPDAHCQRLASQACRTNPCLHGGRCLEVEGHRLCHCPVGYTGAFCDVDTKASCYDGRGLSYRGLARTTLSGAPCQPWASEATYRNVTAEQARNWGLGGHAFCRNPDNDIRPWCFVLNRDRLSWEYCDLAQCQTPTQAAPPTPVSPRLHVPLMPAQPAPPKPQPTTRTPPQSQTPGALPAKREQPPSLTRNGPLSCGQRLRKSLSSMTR
# Target sequence (P00748 373-615 limits assumed): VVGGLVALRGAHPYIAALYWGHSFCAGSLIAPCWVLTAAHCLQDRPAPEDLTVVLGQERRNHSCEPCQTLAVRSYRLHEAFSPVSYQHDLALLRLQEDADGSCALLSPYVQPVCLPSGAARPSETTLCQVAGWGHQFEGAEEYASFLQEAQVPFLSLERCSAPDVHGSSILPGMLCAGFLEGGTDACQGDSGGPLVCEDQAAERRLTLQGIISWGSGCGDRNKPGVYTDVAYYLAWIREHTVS
# EP2 antag: inhibitors of human EP2 prostaglandin E2 receptor; P43116; C6 glioma cells expressing human EP2, cAMP TR-FRET; cells stimulated with saturating PGE2; inhibition, % at 25 µM; actives 0.52% (n = 260,000); AID 1422;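 active means percent inhibition above 40 after rounding to a whole number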;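 further: rat C6 glioma host cells with rolipram phosphodiesterase inhibitor present; the protocol text gives 20 µM as final concentration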
# Numbers stand for hits; 0 = inactive; - = no result given.
SMILES,KLK5 inh,EP2 modulator,thrombin 1536,FXIa inh 1536,FXIIa inh 1536,EP2 antag
O=C(CN1C(=O)c2ccccc2C1=O)[C@@H](O)CN1C(=O)c2ccccc2C1=O,-,0,-,-,-,46
COc1ccccc1NC(=O)C(NC(=O)OC(C)(C)C)C(C)OCc1ccccc1 (stereo unspecified),0,63,0,0,0,0
N#Cc1c(-c2ccccc2)c(-c2ccccc2)nn(CC(=O)NNC(=O)Nc2ccccc2)c1=O,0,0,0,0,0,-
O=C(Nc1cccc(F)c1)NC1(C(=O)N2CCc3ccccc32)CCCCC1,-,0,-,-,-,0
COc1ccc(-c2cc(C(=O)N3CC4(C)CC3CC(C)(C)C4)no2)cc1 (stereo unspecified),0,0,0,0,0,0
CCn1c(COc2ccc(Br)cc2)nnc1SCC(=O)N1C(C)CCCC1C (stereo unspecified),-,0,-,-,-,0
CS(=O)(=O)c1ccc(Cl)c(NC(=O)COC(=O)CNC(=O)c2ccccc2)c1,0,0,0,41.5,0,0
c1ccc2sc(SCSc3nc4ccccc4s3)nc2c1,0,0,0,0,0,0
CC1=C(C(=O)OC(C)C)C(c2ccc(F)cc2)C2=C(CC(C)(C)CC2=O)N1 (stereo unspecified),-,0,-,-,-,0
COc1ccc2cc(CN(CCCN(C)C)C(=S)Nc3ccc(F)cc3)c(=O)[nH]c2c1,-,0,-,-,-,0
Cc1ccc(-n2c(COc3cccc4ccccc34)nnc2SCC(=O)O)cc1,-,0,-,-,-,0
O=C(N/N=C/c1ccccc1)NC1CCCCC1,0,63.9,0,0,0,0
CC(C)CCCC(C)[C@H]1CCC2C3CC=C4CC(=O)CC[C@]4(C)C3CC[C@@]21C (stereo partly specified),-,0,-,-,-,0
CCc1nc(N(CC)CC)c2oc3ccccc3c2n1,0,61,0,0,0,0
O=C(Nc1cc(Cl)ccc1N1CCOCC1)c1cc2ccccc2o1,-,81.5,-,-,-,0
COc1ccc(S(=O)(=O)NCc2c(-c3ccccc3)noc2C)c(OC)c1,0,0,0,58.8,0,0
CCc1nn(Cc2ccccn2)c(=O)c2cc3sccc3n12,-,0,-,-,-,-
Cc1cccc(NC(=O)Cn2nc3c(C)cc4ccccc4n3c2=O)n1,-,0,-,-,-,0
O=C(N1CCN(c2ccccn2)CC1)C(Cl)(Cl)Cl,0,0,0,0,0,0
CCOC(=O)N1CCN(c2c(NCCc3ccccc3)c(=O)c2=O)CC1,0,0,0,0,0,0
CCCC(=O)Nc1nnc(-c2ccc(F)cc2)s1,-,0,-,-,-,0
Cc1ccc(C)c(NNC(=O)C(=O)NNc2cc(C)ccc2C)c1,0,0,0,0,0,0
O=C(Nc1cccc(Cl)c1)NC1(C(=O)NCc2ccc3c(c2)OCO3)CCCCC1,-,0,-,-,-,0
CCc1c(C)sc2nc(C)nc(SCC(=O)Nc3cc(C)ccc3C)c12,-,0,-,-,-,0
NC(=O)c1c(NC(=O)Cn2nc(C(=O)O)c3ccccc3c2=O)sc2c1CCCC2,0,0,99,0,0,0
SMILES,KLK5 inh,EP2 modulator,thrombin 1536,FXIa inh 1536,FXIIa inh 1536,EP2 antag
O=C1NC2(CCN(C(=O)CC34CC5CC(CC(O)(C5)C3)C4)CC2)Oc2ccccc21,-,0,-,-,-,-
CCOC(=O)c1c(C)nc2c(c1-c1cc(OC)ccc1OC)C(=O)c1ccccc1-2,0,0,0,0,0,0
CC(=O)c1ccc(N(C(=O)Cc2cccs2)C(C(=O)NC2CCCCC2)c2cccs2)cc1 (stereo unspecified),-,0,-,-,-,66.7
COc1ccc(N2CCN(C(c3ccc(Cl)cc3)c3nnnn3C(C)(C)C)CC2)cc1 (stereo unspecified),-,0,-,-,-,0
COc1ccc(-c2cc(C(F)(F)F)n3nc(C(=O)N4CCOCC4)nc3n2)cc1,0,0,0,0,0,0
COc1ccc2[nH]c(=O)c(CN(Cc3cccs3)C(=S)Nc3ccc(C)cc3)cc2c1,-,0,-,-,-,0
Clc1ccc2oc(-c3ccccc3)cc(=NCCCN3CCOCC3)c2c1,0,0,52,0,0,0
CCN(CC)C(=O)c1c(-c2ccccc2)oc2ccc(OC)cc12,0,64,0,0,0,0
COc1cc(OC)cc(C(=O)NNC(=O)c2ccccc2Br)c1,0,0,89,0,0,0
N#Cc1cc2cc3c(cc2nc1SCC(=O)NCCc1ccccc1)OCCO3,-,73,-,-,-,0
O=C(O)[C@@H](c1ccccc1)N1Cc2ccccc2C1=O,49,0,0,0,0,0
CCOC(=O)c1c(NC(=O)COC(=O)c2ccncc2)sc(C)c1C,0,0,0,0,0,0
Nc1ccc(N=Nc2c(S(=O)(=O)O)cc3ccccc3c2S(=O)(=O)O)cc1,-,0,-,-,-,41
Cc1ccc2[nH]c(=O)c(CN(Cc3nnnn3C3CCCC3)CC3CCCO3)cc2c1 (stereo unspecified),-,0,-,-,-,0
CCc1nc2oc3cc(OC)ccc3c(=O)c2c(=O)n1Cc1ccccc1,48,0,0,0,0,0
Cn1c(SCC(N)=O)nnc1-c1ccccc1,0,0,0,0,0,0
CN(CCc1ccccn1)c1ccc2c(c1)Cc1ccccc1-2,-,0,-,-,-,52
Cc1ccc(C(=O)C(NC(=O)c2ccco2)N2CCOCC2)cc1 (stereo unspecified),43.6,0,0,0,0,0
CCOC(=O)CSc1nnc(-c2ccco2)n1-c1ccccc1,0,0,0,0,0,0
CSc1nnc(-c2cc(-c3ccc(C)cc3)nc3ccccc23)o1,0,0,0,0,0,0
[N-]=[N+]=CC(=O)C(c1ccccc1)(c1ccccc1)c1ccccc1,0,75.7,0,0,0,0
COC(/C=C/Nc1ccc(Br)cc1)=C(C#N)C#N,49,0,0,0,0,-
CC(=O)Nc1ccc(NC(=O)CSc2nccn2Cc2ccccc2)cc1,57.4,0,0,0,0,0
O=C(Cc1ccccc1)Nc1cc(Cl)ccc1Sc1ccccc1,0,0,0,0,0,0
O=C(CNS(=O)(=O)c1ccc2ccccc2c1)OCc1nnc(-c2ccccc2)o1,0,0,0,0,0,41
SMILES,KLK5 inh,EP2 modulator,thrombin 1536,FXIa inh 1536,FXIIa inh 1536,EP2 antag
CCc1cc2ccc(OC)cc2nc1SCC(=O)Nc1c(C)cccc1C,-,64,-,-,-,0
Cn1ncc(S(=O)(=O)Cc2ccccc2)c(Cl)c1=O,0,0,0,0,0,88.8
Cc1ccc(C(=O)Nc2ccccc2Sc2ccccc2)cc1,0,0,0,0,0,0
COc1ccc(N(CC(=O)Nc2ccccc2SC)S(C)(=O)=O)cc1OC,0,0,0,0,44.5,0
O=c1oc2c3c4c(cc2s1)CCCN4CCC3,0,73,0,0,0,0
CN1CCc2c(n(CC(O)CN(CCO)CCO)c3ccccc23)C1=O (stereo unspecified),0,0,0,0,0,0
COc1ccc(-c2c[n+]3c4n2CCCCC4=C(c2ccccc2)C3)cc1,0,0,58.3,0,0,0
CCOC(=O)c1[nH]c2ccccc2c1NC(=S)Nc1ccccc1,0,0,43.0,0,0,-
CC1CCN(CC[S-])CC1.O.O.[Cl][Pt],-,0,-,-,-,97.1
